Data: PMC7049346 (Haematologica, 2019)

How the values were obtained:
K562 cells [1] = settings: cited from earlier work
K562 cells [2] = experiment: cGMP induction in K562 cells; assay type: cell-based, human; settings: 6 h
How it was run: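 Actively growing K562 cells were treated for 6 h with increasing concentrations of the test compound or hydroxyurea. cGMP was measured by non-radioactive enzyme immunoassay using the acetylation protocol, and protein by BCA assay. Data are means±Standard Errors.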

K562 cells [3] = experiment: HbF induction in K562 cells; assay type: cell-based, human; settings: 72 h
K562 cells [4] = experiment: Cytotoxicity in K562 cells; assay type: cell-based, human; settings: end of 72-h culture
How it was run: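 Actively growing K562 cells were cultured for 72 h with increasing concentrations of the test compound. Terminal viability was scored by automated cell counting or trypan-blue exclusion, or by an ATP-based luminescence assay. Apoptosis was checked by Annexin V flow cytometry.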

HbSS-Townes mice [5] = experiment: Townes SCD model, 30 days daily oral dosing; assay type: in vivo; settings: for percentage of sickled RBC: vehicle 56%
HbSS-Townes mice [6] = experiment: HbSS-Townes vaso-occlusive crisis model; assay type: in vivo; settings: HU 100 mg/kg/day for ten days, P<0.05
[7] = system: erythroid cells from CD34+ progenitors of SCD patients; experiment: HbF induction in SCD patient-derived erythroblasts; assay type: cell-based, human; settings: 30 μM HU
How it was run: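 CD34⁺ progenitors came from the blood or bone marrow of nine SCD donors. Cells grew seven days with 15% BIT 9500, 2 mM L-glutamine, IL-3 (10 ng/mL), IL-6 and SCF (100 ng/mL). CD36⁺ cells were then isolated and grown five days with SCF, IL-3 and EPO (2 UI/mL) plus DMSO, 30 μM hydroxyurea or 10 μM test compound. HbF⁺ cells (%) and HbF MFI were read by PE-anti-HbF FACS, gated LiveDead⁻/GPA⁺/Band3⁺.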

mice = experiment: Classical fear conditioning model of learning and memory; assay type: in vivo; settings: similar dose of both PDE9i
[8] = HU 100 mg/kg, 30 days, not significant

SMILES: C[C@H](Cc1nc2c(cnn2-c2ccccc2Cl)c(=O)[nH]1)C(F)(F)F [BAY73-6691]
- HbF mRNA expression (K562 cells [1]): increased HbF mRNA expression

SMILES: Nc1nc(-c2nn(Cc3ccccc3F)c3ncccc23)ncc1C1CC1 [BAY 41-2271]
- HbF mRNA expression (K562 cells [1]): increased HbF mRNA expression

SMILES: NC(=O)NO [HU, Hydroxyurea]
- cGMP induction (K562 cells [2]): increases cGMP in a dose-dependent manner
- HbF induction (ELISA) (K562 cells [3]): induced HbF in a dose-dependent manner
- Cytotoxicity (cell counts) (K562 cells [4]): induction was accompanied by cytotoxicity
- percentage of sickled RBC (HbSS-Townes mice [5]; HU 25 mg/kg/day, 30 days): 52%
- percent F-cells (HbSS-Townes mice [5]; HU 25 mg/mL/day (so in the source), 30 days, vehicle 8.4%, not significant): 13%
- percentage of sickled RBC (HbSS-Townes mice [5]; HU 50 mg/kg/day, 30 days): 49%
- percent F-cells (HbSS-Townes mice [5]; HU 50 mg/mL/day (so in the source), 30 days, vehicle 8.4%, not significant): 18%
- WBC lower than vehicle (HbSS-Townes mice [5]; HU 100 mg/kg, 30 days): 21%
- reduction of MPO levels (HbSS-Townes mice [5]; HU 100 mg/kg, 30 days): 2.1 fold
- reduction of lung arginase (compared with IMR-687) (HbSS-Townes mice [5]; HU 100 mg/kg, 30 days): less pronounced
- reduction of plasma free Hb levels (HbSS-Townes mice [5]; HU 100 mg/kg, 30 days): approximately 55%
- lung MPO levels (HbSS-Townes mice [5]; HU 100 mg/kg, 30 days, HbSS-Townes vehicle 3.1 mU/L, P<0.0001): 1.5 mU/L
- plasma bilirubin (HbSS-Townes mice [5]; HU 100 mg/kg, 30 days, P<0.01): 5 mg/dL
- changes in reticulocyte counts, RBC, hematocrit and Hb (compared with IMR-687) (HbSS-Townes mice [5]; HU 100 mg/kg, 30 days, changes in Hb not significant): produced smaller changes
- LDH levels (HbSS-Townes mice [5]; [8]): 121 AU
- plasma nitrite levels (HbSS-Townes mice [5]; [8]): 1.23 mg/mL
- WBC count (HbSS-Townes mice [5]; HU 100 mg/kg, 30 days, vehicle 38.2×10^9/L): 3.04e+10 L⁻¹
- Mortality (HbSS-Townes mice [5]; HU 100 mg/kg/day): resulted in mortality in mice
- percent F cells (HbSS-Townes mice [5]; HU 100 mg/kg/day, 30 days, vehicle 8.4%): 29.3%
- percent sickled RBC (HbSS-Townes mice [5]; HU 100 mg/kg/day, 30 days, vehicle 56.3%): 28.8%
- changes in reticulocyte counts, RBC, hematocrit and Hb (HbSS-Townes mice [5]; HU 25 and 50 mg/kg, 30 days): only the change in reticulocyte counts was significant
- reduction of markers of hemolysis (bilirubin, LDH) (HbSS-Townes mice [5]; HU 25 and 50 mg/kg, 30 days): did not produce a significant reduction
- lung MPO levels (HbSS-Townes mice [5]; lower doses of HU, 30 days): reduced MPO levels in the lungs
- microvascular stasis (HbSS-Townes mice [6]; 1 h in normoxia, vehicle 33%): 13%
- microvascular stasis (HbSS-Townes mice [6]; 4 h in normoxia, vehicle 16%): 8%
- percentage of F-cells (HbF positive) ([7]; five days, DMSO control 13.3%, n=7, P<0.01): 22.2%
- intensity of HbF staining (MFI) ([7]; five days, control 6073±1217, n=7, P=0.041): 9744±2805
- Cytotoxicity in patient-derived cultures ([7]; 9 cultures): cytotoxicity induced by HU in 2 cultures

SMILES: C[C@@H]1CN(Cc2ncccn2)C[C@H]1c1nc2c(cnn2C2CCOCC2)c(=O)[nH]1 [PF-04447943, 6-[(3S,4S)-4-methyl-1-(pyrimidin-2-ylmethyl)pyrrolidin-3-yl]-1-(tetrahydro-2H-pyran-4-yl)-1,5-dihydro-4H-pyrazolo[3,4-d]pyrimidin-4-one, reference compound]
- conditioned fear responses (mice): significantly increased conditioned fear responses
